In publication PMC7499187 (CPT: Pharmacometrics & Systems Pharmacology, 2020):
“And” between values parts separate entries of the source, which are not always exact repeats. Equal entries are not always repeated. Where two headings read alike, the source gives them in different places.

Key:
[1] = cited from earlier work
[2] = format: in vivo, human; conditions: geometric mean (%CV)
Summary of the method: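 Semimechanistic nonlinear mixed-effect population PK model with gut and hepatic CYP3A metabolism and a well-stirred liver model. Individual post hoc parameters simulated single oral doses (200 mg; cycle 1 day 1 starting 150 or 200 mg). Parent AUC0−∞ = Dose×F/CL. […] Cmax was taken from predicted profiles. Results are geometric mean (%CV).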

[3] = Noncompartmental analysis of absolute bioavailability study JPBS; format: in vivo, human
[4] = Semimechanistic population PK model; format: in vivo, human; conditions: for Absorption lag time / CLint to form M2 in liver / CLint to form M20 in liver / Central volume / Fraction of Fa absorbed via transit compartment / Fraction of dose entering gut compartment, Fa / MTT / Maximum rate of absorption, ka,max / Peripheral volume / Rate constant for formation of M2 from gut / Rate constant for formation of M20 from gut / Zero-order absorption duration / Diarrhea effect on Fa / Km / CLint of M2 in liver / CLint of M20 in liver: final population model; for Km: Km for saturable absorption
[5] = Simulated Day 1 and steady-state exposures in MONARCH 2; format: in vivo, human; conditions: MONARCH 2 and MONARCH 3, simulated exposures
Summary of the method: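 Breast cancer patients on endocrine therapy were grouped as East Asian (Japanese, Korean, Taiwanese) or non-East Asian. Each patient's post hoc parameters came from a mechanistic NONMEM model, with dosage averaged over the study. Simulations covered cycle 1 day 1 after the starting dose (150 or 200 mg) and steady state after 56 days of 12-hourly dosing. Read-outs were geometric mean (%CV) Cmax, Cmin and dosing-interval AUC for parent, M2, M20 and total actives.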

[6] = cited from earlier work; remark: listed apart in the source
[7] = Healthy subjects, 200 mg single oral dose, N = 65
[8] = JPBL (patients), 150 mg single oral dose, N = 326
[9] = JPBL (patients), 200 mg single oral dose, N = 142
[10] = JPBN (patients), 200 mg single oral dose, N = 132
[11] = Patients, 200 mg single oral dose, N = 421
[12] = NCA (200 mg), JPBS healthy subjects N = 8, geometric mean (%CV)
[13] = coadministration with clarithromycin (CYP3A inhibitor)
[14] = coadministration with rifampicin (CYP3A inducer)

What does the source list for `CCN1CCN(Cc2ccc(Nc3ncc(F)c(-c4cc(F)c5nc(C)n(C(C)C)c5c4)n3)nc2)CC1` [Abemaciclib]?
parent drug renally excreted [1]: 3%; mean terminal elimination half-life ([1]; in patients): approximately 24 hours; median time to maximum plasma concentration ([1]; phase I cancer patient population): approximately 8 hours; Hepatic clearance [2, 7]: 23.8 (30.3) L/h; Hepatic clearance [2, 8]: 25.1 (21) L/h; Hepatic clearance [2, 9]: 26 (25.7) L/h; Hepatic clearance [2, 10]: 24.3 (24.9) L/h; Hepatic clearance [2, 11]: 21.8 (39.8) L/h; Hepatic clearance [3, 12]: 24.0 (27) L/h; AUC(0-inf) ([3]; human, plasma, oral, 200 mg): 3730 ng·h/mL; Cmax ([3]; human, plasma, oral, 200 mg): 114 ng/mL; bioavailability ([3]; human, plasma, oral, 200 mg): 44.8%; effect of body weight on abemaciclib exposure ([4]; adults): no clinically significant effect; difference in absorption parameters between the fasted state, a standard meal, and a high-fat meal ([4]; crossover food effect study): no significant difference; Absorption lag time ([4]; Bootstrap median (95% CI)): 1.76 (1.69–1.80) h; CLint to form M2 in liver ([4]; Bootstrap median (95% CI)): 235 (199–284) L/h; CLint to form M20 in liver ([4]; Bootstrap median (95% CI)): 700 (627–775) L/h; Central volume ([4]; Bootstrap median (95% CI)): 604 (563–635) L; Fraction of Fa absorbed via transit compartment ([4]; Bootstrap median (95% CI)): 0.479 (0.453–0.507); Fraction of dose entering gut compartment, Fa ([4]; Bootstrap median (95% CI)): 0.882 (0.874–0.890); MTT ([4]; Bootstrap median (95% CI)): 1.52 (1.43–1.62) h; Maximum rate of absorption, ka,max ([4]; Bootstrap median (95% CI)): 97.6 (85.0–111) µmol/h; Peripheral volume ([4]; Bootstrap median (95% CI)): 152 (132–184) L; Rate constant for formation of M2 from gut ([4]; Bootstrap median (95% CI)): 0.401 (0.366–0.432) /h; Rate constant for formation of M20 from gut ([4]; Bootstrap median (95% CI)): 0.306 (0.276–0.339) /h; Zero-order absorption duration ([4]; Bootstrap median (95% CI)): 3.04 (2.52–3.84) h; Diarrhea effect on Fa ([4]; Bootstrap median (95% CI), logit parameter): −0.0079 (−1.29, 2.65 × 10^−7); Absorption lag time ([4]; Estimate (%SEE)): 1.74 h and 1.74 (0.538) h; CLint to form M2 in liver ([4]; Estimate (%SEE)): 280 (0.436) L/h; CLint to form M20 in liver ([4]; Estimate (%SEE)): 705 (0.421) L/h; Central volume ([4]; Estimate (%SEE)): 588 (2.81) L; Fraction of Fa absorbed via transit compartment ([4]; Estimate (%SEE)): 0.458 (0.336); Fraction of dose entering gut compartment, Fa ([4]; Estimate (%SEE)): 0.868 (0.0583); MTT ([4]; Estimate (%SEE)): 1.44 h and 1.44 (3.68) h; Maximum rate of absorption, ka,max ([4]; Estimate (%SEE)): 91.1 µmol/h and 91.1 (3.96) µmol/h; Peripheral volume ([4]; Estimate (%SEE)): 159 (0.421) L; Rate constant for formation of M2 from gut ([4]; Estimate (%SEE)): 0.361 (0.479) /h; Rate constant for formation of M20 from gut ([4]; Estimate (%SEE)): 0.284 (0.468) /h; Zero-order absorption duration ([4]; Estimate (%SEE)): 3.18 h and 3.18 (10.3) h; Diarrhea effect on Fa ([4]; Estimate (%SEE), on the logit parameter for Fa): −0.417 (7.99); clearance ([4]; human, plasma, oral): 380 mL/min; Km ([4]; human, plasma, oral, Bootstrap median (95% CI)): 51.8 µM; Km ([4]; human, plasma, oral, Estimate (%SEE)): 52.7 µM; intrinsic ka (absorption rate constant) ([4]; in the absence of drug, metabolism-susceptible pathway): 1.73 h⁻¹; absorbed amount absorbed via the zero-order route ([4]; in vivo): 54.2%; dose either not absorbed or lost as other metabolites ([4]; in vivo): 13.2%; total administered dose absorbed either as abemaciclib, M2, or M20 ([4]; in vivo): 86.8%; typical total CLint of unbound abemaciclib that resulted in formation of M2 and M20 ([4]; in vivo): 985 L/h; amount that results in half maximal absorption rate ([4]; saturable absorption from final transit compartment): 27 mg; typical ka,max ([4]; saturable absorption from final transit compartment to liver): 46.2 mg/h; effect of East Asian ethnicity on abemaciclib PK [5]: no effect; increase of abemaciclib AUC [6, 13]: 237%; increase of abemaciclib Cmax [6, 13]: 30%; reduction of abemaciclib area under the curve (AUC) [6, 14]: 95%; reduction of abemaciclib maximum plasma concentration (Cmax) [6, 14]: 92%

Which “AUC0−∞” value [2, 7] does the source give for `Cc1nc2c(F)cc(-c3nc(Nc4ccc(CN5CCNCC5)cn4)ncc3F)cc2n1C(C)C` [M2] here?
The value was 1690 (39.9) ng·h/mL.

And the Apparent hepatic clearance [2, 7]?
Its Apparent hepatic clearance is 22.9 (28.4) L/h.

And the Cmax [2, 7]?
Its Cmax is 28.8 (36.1) ng/mL.

And the Half-life [2, 7]?
The Half-life was 21.2 (25.8) h.

What about the “AUC0−∞” value [2, 8] of the same molecule?
The value was 1640 (70.2) ng·h/mL.

And the Apparent hepatic clearance [2, 8]?
Its Apparent hepatic clearance is 18.3 (49.9) L/h.

What about the Cmax [2, 8] of the same molecule?
Its Cmax is 33.6 (70.4) ng/mL.

What about the Half-life [2, 8] of the same molecule?
Its Half-life is 17.2 (65.1) h.

And the “AUC0−∞” value [2, 9]?
Its value is 1820 (72) ng·h/mL.

And the Apparent hepatic clearance [2, 9]?
Its Apparent hepatic clearance is 20.9 (48.1) L/h.

What about the Cmax [2, 9] of the same molecule?
Its Cmax is 40.2 (73.9) ng/mL.

What about the Half-life [2, 9] of the same molecule?
The Half-life was 16 (73.6) h.

What about the “AUC0−∞” value [2, 10] of the same molecule?
Its value is 1620 (55.0) ng·h/mL.

What about the Apparent hepatic clearance [2, 10] of the same molecule?
Its Apparent hepatic clearance is 23.9 (35.3) L/h.

What about the Cmax [2, 10] of the same molecule?
Its Cmax is 26.9 (54.7) ng/mL.

And the Half-life [2, 10]?
Its Half-life is 21.3 (73.5) h.

And the “AUC0−∞” value [2, 11]?
The value was 1790 (71.6) ng·h/mL.

And the Apparent hepatic clearance [2, 11]?
Its Apparent hepatic clearance is 21.5 (54.3) L/h.

And the Cmax [2, 11]?
Its Cmax is 30.3 (75.7) ng/mL.

What about the Half-life [2, 11] of the same molecule?
Its Half-life is 19.3 (65.4) h.

And the “AUC0−∞” value [3, 12]?
Its value is 1450 (19) ng·h/mL.

And the Cmax [3, 12]?
The Cmax was 31.7 (22) ng/mL.

What about the Half-life [3, 12] of the same molecule?
Its Half-life is 72.6 (23) h.

What about the “CLint of M2 in liver” value ([4]; Bootstrap median (95% CI)) of the same molecule?
The value was 241 (218–271) L/h.

What about the “CLint of M2 in liver” value ([4]; Estimate (%SEE)) of the same molecule?
The value was 254 (2.06) L/h.

Which “AUC0−∞” value [2, 7] does the source give for `CCN1CCN(Cc2ccc(Nc3ncc(F)c(-c4cc(F)c5nc(CO)n(C(C)C)c5c4)n3)nc2)CC1` [M20] here?
Its value is 3450 (34.4) ng·h/mL.

And the Apparent hepatic clearance [2, 7]?
Its Apparent hepatic clearance is 23.9 (23.7) L/h.

What about the Cmax [2, 7] of the same molecule?
The Cmax was 49.1 (32.5) ng/mL.

And the Half-life [2, 7]?
Its Half-life is 20.3 (21.3) h.

And the “AUC0−∞” value [2, 8]?
The value was 2870 (69.6) ng·h/mL.

What about the Apparent hepatic clearance [2, 8] of the same molecule?
Its Apparent hepatic clearance is 22.5 (44.3) L/h.

And the Cmax [2, 8]?
Its Cmax is 59.3 (78.7) ng/mL.

And the Half-life [2, 8]?
The Half-life was 14 (62.5) h.

What about the “AUC0−∞” value [2, 9] of the same molecule?
Its value is 3020 (72.8) ng·h/mL.

And the Apparent hepatic clearance [2, 9]?
The Apparent hepatic clearance was 25.8 (43.3) L/h.

And the Cmax [2, 9]?
Its Cmax is 66.1 (82.8) ng/mL.

What about the Half-life [2, 9] of the same molecule?
The Half-life was 13 (70.1) h.

What about the “AUC0−∞” value [2, 10] of the same molecule?
The value was 2750 (55.0) ng·h/mL.

And the Apparent hepatic clearance [2, 10]?
Its Apparent hepatic clearance is 26.2 (33.5) L/h.

And the Cmax [2, 10]?
The Cmax was 39.4 (56.0) ng/mL.

What about the Half-life [2, 10] of the same molecule?
Its Half-life is 19.4 (72.7) h.

What about the “AUC0−∞” value [2, 11] of the same molecule?
Its value is 3240 (74.7) ng·h/mL.

What about the Apparent hepatic clearance [2, 11] of the same molecule?
The Apparent hepatic clearance was 23.7 (52.1) L/h.

And the Cmax [2, 11]?
Its Cmax is 48.8 (83.0) ng/mL.

And the Half-life [2, 11]?
The Half-life was 17.5 (62.5) h.

What about the “AUC0−∞” value [3, 12] of the same molecule?
Its value is 3260 (26) ng·h/mL.

What about the Cmax [3, 12] of the same molecule?
The Cmax was 55.7 (26) ng/mL.

And the Half-life [3, 12]?
Its Half-life is 35.3 (16) h.

What about the “CLint of M20 in liver” value ([4]; Bootstrap median (95% CI)) of the same molecule?
The value was 454 (417–489) L/h.

And the “CLint of M20 in liver” value ([4]; Estimate (%SEE))?
The value was 431 (2.00) L/h.
